The chains are these.
B1: Osa-1-4 twister ribozyme (parent)
chain: CCGCCUAACACUGCCAAUGCCGGUCCCAAGCCCGGAUAAAAGUGGAGGGGGCGG

167 variants from the RNAGym collection of RNA variant scans (doi:10.1002/anie.201605470) can be followed below.

This data set covers variants of B1. Nature of the data set: self-cleavage, relative activity (ratio to wild type); higher = more cleavage; co-transcriptional. The gist of the method:
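Values are relative activity: the fraction cleaved, normalised to wild type. A doped DNA template for a 54-nucleotide twister ribozyme from Oryza sativa had 97 % wild-type base and 1 % of each other base at the 48 positions downstream of the cleavage site. The RNA was transcribed in vitro for 2 h at 37 °C so that it could cleave itself co-transcriptionally, then sequenced deeply, with cleavage status scored from the presence or absence of upstream sequence in reads.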
With A36C C15G, the self-cleavage turned out to be 0.25.

On to A36C C15A, for which the self-cleavage amounted to 0.24. Regarding A36C C15U, the self-cleavage turned out to be 0.12. Take C33U U18G: the self-cleavage was 0.48. For C33U U18C the value was 0.63; for C33U U18A, 0.81.

Consider A36C A8U, for which the self-cleavage is 0.09. Regarding A36C A8G, the self-cleavage was determined as 0.14. The figure for A36C A8C is 0.06; for G34U U12A it is 0.14; for G34U U12G it is 0.05.

Regarding G34U U12C, the self-cleavage was found to be 0.14. In the case of G34A U37G, the self-cleavage is 0.88. Take G34A U37A: the self-cleavage is 0.88.

Turning to G34A U37C, the self-cleavage worked out at 0.89.

Consider G34A G42C, for which the self-cleavage was 0.08.

Take G34A G42A: the self-cleavage came to 0.11. Take G34A G42U: the self-cleavage is 0.05.

In the case of G34C G48U, the self-cleavage amounted to 0.05. In the case of G34C G48A, the self-cleavage came to 0.06. For G34C G48C the value was 0.05; for G35U G45A, 0.19.

In the case of G35U G45U, the self-cleavage amounted to 0.09. As for G35U G45C, the self-cleavage was 0.06.

As to G35A G42A, the self-cleavage came to 0.44. As for G35A G42C, the self-cleavage is 0.17. For G35A G42U the value was 0.08. On to G34A G53C, for which the self-cleavage stood at 0.05. The figure for G34A G53U is 0.13; for G34A G53A it is 0.49. For G35C G44A the value was 0.25; for G35C G44C, 0.45; for G35C G44U, 0.26. In the case of G34U U24A, the self-cleavage is 0.15. G34U U24C: the self-cleavage was found to be 0.07. Take G34U U24G: the self-cleavage turned out to be 0.03. Take G35C U24G: the self-cleavage turned out to be 0.01.

For G35C U24C, the self-cleavage was determined as 0.05. On to G35C U24A, for which the self-cleavage worked out at 0.06. For G35A G50A the value was 0.35; for G35A G50C, 0.78.

As to G35A G50U, the self-cleavage amounted to 0.9. For G34U U18G, the self-cleavage came out at 0.58. The figure for G34U U18A is 0.64; for G34U U18C it is 0.31; for A36C A46G it is 0.06. On to A36C A46C, for which the self-cleavage was found to be 0.07.

Regarding A36C A46U, the self-cleavage stood at 0.05. For G34C U37C, the self-cleavage turned out to be 0.65.

On to G34C U37G, for which the self-cleavage was 0.66. The figure for G34C U37A is 0.6; for G35A U12A it is 0.61; for G35A U12C it is 0.48. As to G35A U12G, the self-cleavage amounted to 0.06. Regarding G35U U12A, the self-cleavage came out at 0.47.

Take G35U U12G: the self-cleavage was 0.08. With G35U U12C, the self-cleavage was 0.37. The figure for G34C G53C is 0.09; for G34C G53U it is 0.07. As for G34C G53A, the self-cleavage is 0.09.

Turning to G35U U24G, the self-cleavage is 0.03. As for G35U U24A, the self-cleavage is 0.2. Regarding G35U U24C, the self-cleavage was 0.08. G34C U43G: the self-cleavage worked out at 0.07. Regarding G34C U43A, the self-cleavage is 0.09. For G34C U43C the value was 0.1; for G35A G51A, 0.25.

On to G35A G51U, for which the self-cleavage was determined as 0.12.

In the case of G35A G51C, the self-cleavage turned out to be 0.07. Consider G35A U18C, for which the self-cleavage turned out to be 0.52. For G35A U18G, the self-cleavage turned out to be 0.79. As to G35A U18A, the self-cleavage turned out to be 0.79. For G34C G42A, the self-cleavage amounted to 0.09. On to G34C G42U, for which the self-cleavage came to 0.04. In the case of G34C G42C, the self-cleavage came to 0.09.

As to G34U G54A, the self-cleavage turned out to be 0.39.

G34U G54C: the self-cleavage came out at 0.57. For the variant G34U G54U, the self-cleavage was found to be 0.49.

Consider G34A G47A, for which the self-cleavage came out at 0.13.

Consider G34A G47U, for which the self-cleavage turned out to be 0.1. The figure for G34A G47C is 0.08; for G35A it is 0.9.

As to G35U, the self-cleavage stood at 0.9. Turning to G35C, the self-cleavage came to 0.72. G35A G53U: the self-cleavage came out at 0.22.

Consider G35A G53C, for which the self-cleavage amounted to 0.08.

As for G35A G53A, the self-cleavage was 0.68. Turning to G34A U24C, the self-cleavage came to 0.06.

Turning to G34A U24G, the self-cleavage turned out to be 0.03.

G34A U24A: the self-cleavage stood at 0.18.

In the case of G35A U43C, the self-cleavage is 0.41. For G35A U43G, the self-cleavage came to 0.12. On to G35A U43A, for which the self-cleavage was found to be 0.46. The figure for G35A G48A is 0.12; for G35A G48C it is 0.1; for G35A G48U it is 0.09. Regarding G34A G51U, the self-cleavage was 0.1. As for G34A G51A, the self-cleavage was found to be 0.15. As to G34A G51C, the self-cleavage was 0.06.

As for G34C G51A, the self-cleavage was 0.1. For G34C G51U the value was 0.06; for G34C G51C, 0.06. For the variant G34U G44A, the self-cleavage stood at 0.55. Turning to G34U G44U, the self-cleavage was determined as 0.5.

In the case of G34U G44C, the self-cleavage came out at 0.41. The figure for G34A U43G is 0.1; for G34A U43A it is 0.22; for G34A U43C it is 0.19.

As for G34A U18A, the self-cleavage is 0.73. For the variant G34A U18C, the self-cleavage worked out at 0.43. For the variant G34A U18G, the self-cleavage is 0.71. As to G35C G42C, the self-cleavage amounted to 0.07.

Turning to G35C G42A, the self-cleavage amounted to 0.08. The figure for G35C G42U is 0.07. The figure for C33U U37A is 0.87.

Consider C33U U37C, for which the self-cleavage amounted to 0.88.

On to C33U U37G, for which the self-cleavage came out at 0.9. The figure for G34A G48A is 0.08; for G34A G48C it is 0.08; for G34A G48U it is 0.06. For the variant A36C C11U, the self-cleavage was 0.26. A36C C11G: the self-cleavage stood at 0.08. As to A36C C11A, the self-cleavage was 0.11.

Regarding A36C C9G, the self-cleavage turned out to be 0.11.

With A36C C9A, the self-cleavage was 0.08. A36C C9U: the self-cleavage was 0.21. With G35U U43G, the self-cleavage amounted to 0.12. Take G35U U43C: the self-cleavage was 0.21. The figure for G35U U43A is 0.44; for G34U G51C it is 0.05. The figure for G34U G51A is 0.1; for G34U G51U it is 0.06; for G34C G44C it is 0.14. Consider G34C G44A, for which the self-cleavage is 0.2.

For G34C G44U, the self-cleavage worked out at 0.16. For G34U G45C, the self-cleavage worked out at 0.05. Take G34U G45U: the self-cleavage is 0.08. As for G34U G45A, the self-cleavage was 0.09. For the variant G35C G54U, the self-cleavage was found to be 0.36. Turning to G35C G54A, the self-cleavage amounted to 0.2. On to G35C G54C, for which the self-cleavage came to 0.13.

On to G34C G49C, for which the self-cleavage was determined as 0.06.

For the variant G34C G49U, the self-cleavage was found to be 0.07.

On to G34C G49A, for which the self-cleavage was 0.06. Regarding G35C G45A, the self-cleavage turned out to be 0.05. Consider G35C G45C, for which the self-cleavage worked out at 0.07.

As to G35C G45U, the self-cleavage was determined as 0.05. As for A36C A38G, the self-cleavage came out at 0.54. A36C A38U: the self-cleavage stood at 0.79. As to A36C A38C, the self-cleavage came to 0.81.

In the case of G34A G50A, the self-cleavage worked out at 0.29.

For G34A G50C, the self-cleavage stood at 0.6. On to G34A G50U, for which the self-cleavage was determined as 0.83. In the case of A36C C14G, the self-cleavage came out at 0.06. Turning to A36C C14U, the self-cleavage amounted to 0.09. As for A36C C14A, the self-cleavage came to 0.06.

In the case of G34U G42C, the self-cleavage was 0.08.

In the case of G34U G42A, the self-cleavage came to 0.13. The figure for G34U G42U is 0.07; for G34C G54A it is 0.15. For G34C G54U, the self-cleavage came out at 0.25. The figure for G34C G54C is 0.16. For G35U G50A the value was 0.35; for G35U G50U, 0.92; for G35U G50C, 0.79. As to C33U U24C, the self-cleavage was determined as 0.06. For the variant C33U U24A, the self-cleavage stood at 0.14.
